Measurements of several laboratories.
Each line is one published result; the experiments were not run side by side.
Target: Serine/threonine-protein kinase Nek6 (NEK6, Homo sapiens, UniProt Q9HC98)

Compound	effect on	method	tested at	remaining binding
O=C(c1ccc(Nc2ncc(Cl)c(-c3cc4ccccc4s3)n2)cc1)N1CCC(N2CCCC2)CC1	binding	competition with immobilised ligand	1 µM	35%
O=C(Nc1c[nH]nc1C(=O)NC1CCNCC1)c1cc(F)cc(F)c1	binding	competition with immobilised ligand	1 µM	100%
COc1ccc2c(O[C@@H]3C[C@H]4C(=O)N[C@]5(C(=O)O)CC5/C=C\CCCCC[C@H](NC(=O)OC5CCCC5)C(=O)N4C3)cc(-c3csc(NC(=O)C(C)C)n3)nc2c1C (stereo partly shown)	cell-free assay	competition with immobilised ligand	1 µM	98%
O=C(c1ccc(Nc2nccc(-c3cc4ccccc4s3)n2)cc1)N1CCC(N2CCCC2)CC1	binding	competition with immobilised ligand	1 µM	87%
COc1cnc(Nc2cccc(S(N)(=O)=O)c2)nc1N1CCN(c2ccccc2)CC1	binding	competition with immobilised ligand	1 µM	100%
FC(F)(F)Oc1cccc(-c2cnc3ccc(-c4ccncc4)nn23)c1	cell-free assay	competition with immobilised ligand	5 µM	85%
N[C@H]1CCN(c2nccc(-c3cnn4ncccc34)n2)C1	binding	–	1 µM	100%
Cc1cnc(Nc2ccc(C(=O)N3CCC(N4CCCC4)CC3)cc2)nc1-c1cc2ccccc2s1	binding	competition with immobilised ligand	1 µM	10%
C=CC(=O)N1CCC(C(=O)NCC(=O)N2CCN(c3nc(-c4cnc(N)nc4C(F)F)nc(N4CCOCC4)n3)CC2)CC1	binding	competition with immobilised ligand	1 µM	95%
C[C@H]1CCN(c2nccc(-c3cnn4ncccc34)n2)C1	binding	–	1 µM	100%
C[C@H](c1cccc(C#N)c1)n1cc(Cl)cc(C(N)=O)c1=N	cell-free assay	competition with immobilised ligand	1 µM	94%
Cc1cnn2ncc(-c3ccnc(N(C)C)n3)c2c1	binding	–	1 µM	100%
CCCOc1ccc([C@@H]2[C@@H](C(=O)O)[C@H](c3ccc4c(c3)OCO4)CN2CC(=O)Nc2c(CC)cccc2CC)cc1	cell-free assay	competition with immobilised ligand	1 µM	92%
Nc1ncc2c(n1)-c1c([nH]c3ccc(C#CC4CC4)cc13)CCCC2	binding	competition with immobilised ligand	1 µM	90%
CS(=O)(=O)N1CCCC(NC(=O)[C@H](CCC2CCCCC2)NC(=O)c2ccc(CNC(=O)c3cnc4ccccn34)cc2)C1 (stereo partly shown)	cell-free assay	competition with immobilised ligand	0.1 µM	100%
CN(C)c1nccc(-c2cnc3ncccn23)n1	binding	–	1 µM	94%
NS(=O)(=O)c1cc(NC(=O)C2(c3ccccc3Cl)CC2)ccc1Oc1cccc(Cl)c1	cell-free assay	competition with immobilised ligand	1 µM	81%
c1cncc(-c2cccc(Nc3nccc(NC4CCCCC4)n3)c2)c1	binding	competition with immobilised ligand	10 µM	71%
CN(C)c1ncc(F)c(-c2cnn3ncccc23)n1	binding	–	1 µM	99%
O=C(NCc1ncc(C(F)(F)F)cc1Cl)c1ccc2c(c1)C1(CCS(=O)(=O)CC1)[C@H](C1CC1)N2S(=O)(=O)c1ccc(F)cc1	cell-free assay	competition with immobilised ligand	1 µM	100%
F[C@@H]1CCN(c2nccc(-c3cnn4ncccc34)n2)C1	binding	–	1 µM	100%
CC1=C(C#N)[C@@H](c2ccc3[nH]nc(C)c3c2)C(C#N)=C(c2ccc(Cl)cc2)N1	cell-free assay	competition with immobilised ligand	1 µM	100%
